Results published in ChEMBL document CHEMBL1131333, “2-Iminohomopiperidinium salts as selective inhibitors of inducible nitric oxide synthase (iNOS)” (J Med Chem, 1998).

Key:
Nitric oxide synthase 3 = target: T1, Nitric oxide synthase 3 (Homo sapiens, UniProt P29474); assay: Inhibitory activity evaluated from soluble cell extract of human endothelia constitutive enzyme (Endothelial nitric oxide synthase) and partially purified by DEAE-sepharose chromatography
T1 sequence (P29474 whole entry): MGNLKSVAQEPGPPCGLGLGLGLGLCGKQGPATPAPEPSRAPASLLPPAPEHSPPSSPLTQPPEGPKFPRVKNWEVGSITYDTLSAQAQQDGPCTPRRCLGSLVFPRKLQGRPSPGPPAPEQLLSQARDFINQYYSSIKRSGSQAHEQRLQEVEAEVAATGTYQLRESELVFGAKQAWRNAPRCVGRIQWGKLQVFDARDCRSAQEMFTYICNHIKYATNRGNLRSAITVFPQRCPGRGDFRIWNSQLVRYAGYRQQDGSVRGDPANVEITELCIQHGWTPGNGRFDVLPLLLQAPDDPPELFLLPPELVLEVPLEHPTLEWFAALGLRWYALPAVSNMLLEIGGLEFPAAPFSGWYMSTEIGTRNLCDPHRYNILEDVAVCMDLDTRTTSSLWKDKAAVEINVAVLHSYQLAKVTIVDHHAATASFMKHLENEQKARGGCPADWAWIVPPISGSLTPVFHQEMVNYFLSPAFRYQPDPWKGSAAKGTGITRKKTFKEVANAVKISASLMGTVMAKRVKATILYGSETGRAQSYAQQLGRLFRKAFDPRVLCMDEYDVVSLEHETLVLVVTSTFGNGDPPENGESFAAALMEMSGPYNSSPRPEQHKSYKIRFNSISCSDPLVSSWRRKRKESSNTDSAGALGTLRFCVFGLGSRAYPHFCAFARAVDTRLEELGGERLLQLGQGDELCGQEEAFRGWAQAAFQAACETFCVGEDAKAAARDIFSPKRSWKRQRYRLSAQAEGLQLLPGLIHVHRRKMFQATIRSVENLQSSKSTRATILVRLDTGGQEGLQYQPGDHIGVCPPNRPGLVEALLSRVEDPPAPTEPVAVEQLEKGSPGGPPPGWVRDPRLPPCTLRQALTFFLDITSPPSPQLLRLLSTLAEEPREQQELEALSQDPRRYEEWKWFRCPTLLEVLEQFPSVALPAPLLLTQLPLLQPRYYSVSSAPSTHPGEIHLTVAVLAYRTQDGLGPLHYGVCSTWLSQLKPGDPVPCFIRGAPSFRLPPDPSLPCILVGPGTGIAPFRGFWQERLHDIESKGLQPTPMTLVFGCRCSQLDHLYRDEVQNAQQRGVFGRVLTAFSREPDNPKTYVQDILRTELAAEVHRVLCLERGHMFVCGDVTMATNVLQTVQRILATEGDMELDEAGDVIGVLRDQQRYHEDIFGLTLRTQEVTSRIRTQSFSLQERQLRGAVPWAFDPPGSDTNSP
Outline: (§1)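 Recombinant human iNOS, eNOS or nNOS expressed in Sf9 cells (baculovirus). L-[3H]arginine to [3H]citrulline conversion in Tris pH 7.6 with BSA, DTT, CaCl2, FAD, tetrahydrobiopterin, NADPH and 30 μM final L-arginine. Calmodulin at 40 nM final for eNOS and nNOS only. 15 min at 37 °C, stopped with EGTA/HEPES pH 5.5, Dowex separation, scintillation counting. At least duplicate.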

Nitric oxide synthase 1 [1] = target: T2, Nitric oxide synthase 1 (Homo sapiens, UniProt P29475); assay: Inhibitory activity evaluated from soluble cell extract of human nNeuronal nitric oxide synthase and partially purified by DEAE-sepharose chromatography; outline: as §1
T2 sequence (P29475 whole entry): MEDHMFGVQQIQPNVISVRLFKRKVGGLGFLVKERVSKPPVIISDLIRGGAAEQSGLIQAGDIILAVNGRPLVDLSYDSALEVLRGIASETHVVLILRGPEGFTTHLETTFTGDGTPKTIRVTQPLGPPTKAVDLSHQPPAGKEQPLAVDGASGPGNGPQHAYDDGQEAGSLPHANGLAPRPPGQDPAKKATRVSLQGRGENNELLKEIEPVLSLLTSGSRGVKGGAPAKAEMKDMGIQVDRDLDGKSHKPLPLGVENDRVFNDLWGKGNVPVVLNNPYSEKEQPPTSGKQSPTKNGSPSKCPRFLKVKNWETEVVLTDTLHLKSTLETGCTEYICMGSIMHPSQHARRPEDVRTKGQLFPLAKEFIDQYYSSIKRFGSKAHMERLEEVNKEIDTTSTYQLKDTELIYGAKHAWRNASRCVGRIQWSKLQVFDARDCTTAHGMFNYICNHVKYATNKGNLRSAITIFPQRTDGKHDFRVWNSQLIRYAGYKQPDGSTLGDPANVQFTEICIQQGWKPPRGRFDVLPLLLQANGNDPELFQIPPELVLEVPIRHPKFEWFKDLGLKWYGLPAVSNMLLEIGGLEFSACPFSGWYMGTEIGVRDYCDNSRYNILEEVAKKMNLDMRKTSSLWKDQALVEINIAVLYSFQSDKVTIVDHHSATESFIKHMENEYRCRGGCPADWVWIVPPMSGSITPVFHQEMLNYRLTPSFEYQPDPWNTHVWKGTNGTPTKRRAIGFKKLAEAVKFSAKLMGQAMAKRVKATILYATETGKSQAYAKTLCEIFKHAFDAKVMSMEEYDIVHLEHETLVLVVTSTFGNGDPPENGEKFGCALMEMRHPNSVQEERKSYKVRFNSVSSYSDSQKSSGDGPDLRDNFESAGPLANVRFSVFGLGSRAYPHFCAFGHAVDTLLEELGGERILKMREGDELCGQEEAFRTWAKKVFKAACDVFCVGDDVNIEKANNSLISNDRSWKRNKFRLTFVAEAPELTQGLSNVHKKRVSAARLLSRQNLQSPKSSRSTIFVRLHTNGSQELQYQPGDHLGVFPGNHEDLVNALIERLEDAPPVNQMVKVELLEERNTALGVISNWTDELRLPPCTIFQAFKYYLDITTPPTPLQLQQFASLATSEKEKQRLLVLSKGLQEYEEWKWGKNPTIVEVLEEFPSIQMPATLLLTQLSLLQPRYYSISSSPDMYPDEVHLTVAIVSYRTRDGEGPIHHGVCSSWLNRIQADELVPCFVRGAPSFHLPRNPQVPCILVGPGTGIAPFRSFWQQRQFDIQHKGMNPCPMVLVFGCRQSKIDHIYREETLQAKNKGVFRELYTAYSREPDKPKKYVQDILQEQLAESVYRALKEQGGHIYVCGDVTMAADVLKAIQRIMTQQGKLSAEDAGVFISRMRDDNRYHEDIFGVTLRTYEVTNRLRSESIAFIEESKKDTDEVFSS

Nitric oxide synthase 1 [2] = target: T2, Nitric oxide synthase 1; assay: Inhibitory activity evaluated from soluble cell extract of Neuronal nitric oxide synthase and partially purified by DEAE-sepharose chromatography
[3] = target: T3, Nitric oxide synthase, inducible (Mus musculus, UniProt P29477); assay: The ability of compound to inhibit mouse Inducible nitric oxide synthase in LPS stimulated mouse RAW cells was determined; assay type: cell-based
T3 sequence (P29477 whole entry): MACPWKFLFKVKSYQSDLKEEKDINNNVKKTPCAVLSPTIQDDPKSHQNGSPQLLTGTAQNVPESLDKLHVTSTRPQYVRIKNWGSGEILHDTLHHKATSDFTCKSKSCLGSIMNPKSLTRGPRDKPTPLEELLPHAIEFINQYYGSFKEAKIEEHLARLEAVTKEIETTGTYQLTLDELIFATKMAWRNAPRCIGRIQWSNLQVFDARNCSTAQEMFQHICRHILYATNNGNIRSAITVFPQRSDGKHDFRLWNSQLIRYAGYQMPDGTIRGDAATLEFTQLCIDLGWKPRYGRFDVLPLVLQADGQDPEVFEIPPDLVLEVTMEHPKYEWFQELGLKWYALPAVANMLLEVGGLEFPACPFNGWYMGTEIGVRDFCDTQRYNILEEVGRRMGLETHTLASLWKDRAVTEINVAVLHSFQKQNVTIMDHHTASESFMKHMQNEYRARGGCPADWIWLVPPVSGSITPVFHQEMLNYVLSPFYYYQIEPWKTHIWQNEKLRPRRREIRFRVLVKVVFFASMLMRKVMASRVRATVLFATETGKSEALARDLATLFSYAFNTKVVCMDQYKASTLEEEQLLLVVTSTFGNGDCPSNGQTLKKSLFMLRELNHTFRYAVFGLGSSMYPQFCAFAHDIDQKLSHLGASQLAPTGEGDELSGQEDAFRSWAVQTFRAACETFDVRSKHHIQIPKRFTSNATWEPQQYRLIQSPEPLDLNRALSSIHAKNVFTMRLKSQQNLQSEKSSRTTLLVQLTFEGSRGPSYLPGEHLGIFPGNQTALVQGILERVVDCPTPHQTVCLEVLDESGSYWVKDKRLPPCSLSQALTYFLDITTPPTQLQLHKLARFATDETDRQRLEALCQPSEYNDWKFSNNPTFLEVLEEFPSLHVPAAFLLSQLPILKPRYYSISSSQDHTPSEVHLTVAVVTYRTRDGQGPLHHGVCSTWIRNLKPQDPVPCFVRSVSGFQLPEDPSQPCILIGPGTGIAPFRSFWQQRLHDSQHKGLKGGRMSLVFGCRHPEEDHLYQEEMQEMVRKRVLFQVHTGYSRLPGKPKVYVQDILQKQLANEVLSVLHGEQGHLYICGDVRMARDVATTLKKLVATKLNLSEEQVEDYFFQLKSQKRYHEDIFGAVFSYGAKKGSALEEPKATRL
Outline: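 RAW 264.7 cells plated at 2×10^5/well and induced 17 h with 10 μg/mL LPS (E. coli O111:B4). Washed, preincubated 1 h on ice in Krebs Ringer/HEPES pH 7.5 with glucose, 30 μM L-arginine and five inhibitor concentrations, then 2 h at 37 °C. Nitrite measured fluorometrically.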

[4] = target: Nitric oxide synthase, inducible (Homo sapiens, UniProt P35228); assay: Inhibitory activity evaluated for soluble cell extract of human Inducible nitric oxide synthase and partially purified by DEAE-sepharose chromatography; outline: as §1
Nitric oxide synthase, inducible (Homo sapiens, UniProt P35228), sequence (P35228 whole entry): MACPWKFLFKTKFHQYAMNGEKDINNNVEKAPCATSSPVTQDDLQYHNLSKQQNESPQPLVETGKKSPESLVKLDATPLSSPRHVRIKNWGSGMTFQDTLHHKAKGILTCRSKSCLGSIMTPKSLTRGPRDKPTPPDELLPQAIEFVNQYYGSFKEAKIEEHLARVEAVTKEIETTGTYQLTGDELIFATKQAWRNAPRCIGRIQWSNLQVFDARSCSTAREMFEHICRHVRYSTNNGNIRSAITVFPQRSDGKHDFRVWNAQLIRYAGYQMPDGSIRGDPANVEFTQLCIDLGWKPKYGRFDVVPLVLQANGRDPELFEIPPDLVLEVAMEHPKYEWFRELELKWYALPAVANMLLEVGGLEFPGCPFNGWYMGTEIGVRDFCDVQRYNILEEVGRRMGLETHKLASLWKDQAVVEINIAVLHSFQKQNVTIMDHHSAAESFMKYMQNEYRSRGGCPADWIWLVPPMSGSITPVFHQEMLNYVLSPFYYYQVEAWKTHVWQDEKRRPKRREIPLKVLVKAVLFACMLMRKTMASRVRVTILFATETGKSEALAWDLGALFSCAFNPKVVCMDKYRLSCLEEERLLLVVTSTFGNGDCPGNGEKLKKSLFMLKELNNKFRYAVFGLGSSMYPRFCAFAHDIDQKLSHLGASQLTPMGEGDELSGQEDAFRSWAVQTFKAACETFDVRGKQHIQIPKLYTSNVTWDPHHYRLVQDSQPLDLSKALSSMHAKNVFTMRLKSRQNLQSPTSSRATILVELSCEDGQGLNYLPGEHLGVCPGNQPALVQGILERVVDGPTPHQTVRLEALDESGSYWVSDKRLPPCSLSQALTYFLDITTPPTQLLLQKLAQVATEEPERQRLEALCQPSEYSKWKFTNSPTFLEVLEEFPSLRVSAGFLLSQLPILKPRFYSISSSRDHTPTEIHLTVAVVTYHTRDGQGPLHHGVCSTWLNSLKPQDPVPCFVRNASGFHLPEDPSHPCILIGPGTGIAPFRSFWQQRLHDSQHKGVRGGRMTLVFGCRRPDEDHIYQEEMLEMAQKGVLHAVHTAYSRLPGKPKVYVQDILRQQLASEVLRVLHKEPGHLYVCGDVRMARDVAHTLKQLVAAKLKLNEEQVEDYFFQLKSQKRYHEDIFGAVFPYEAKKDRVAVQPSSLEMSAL

Nitric oxide synthase 1 [5] = target: T2, Nitric oxide synthase 1; assay: Inhibitory activity evaluated from soluble cell extract of human Neuronal nitric oxide synthase and partially purified by DEAE-sepharose chromatography; outline: as §1
[6] = target: Nitric oxide synthase, inducible (Rattus norvegicus) (UniProt Q06518); assay: The ability of compounds to inhibit Inducible nitric oxide synthase in LPS-treated male Lewis rats at 10 mg/kg dose; assay type: organism-based; design: dose 10 mg/kg
Nitric oxide synthase, inducible (Rattus norvegicus), sequence (Q06518 whole entry): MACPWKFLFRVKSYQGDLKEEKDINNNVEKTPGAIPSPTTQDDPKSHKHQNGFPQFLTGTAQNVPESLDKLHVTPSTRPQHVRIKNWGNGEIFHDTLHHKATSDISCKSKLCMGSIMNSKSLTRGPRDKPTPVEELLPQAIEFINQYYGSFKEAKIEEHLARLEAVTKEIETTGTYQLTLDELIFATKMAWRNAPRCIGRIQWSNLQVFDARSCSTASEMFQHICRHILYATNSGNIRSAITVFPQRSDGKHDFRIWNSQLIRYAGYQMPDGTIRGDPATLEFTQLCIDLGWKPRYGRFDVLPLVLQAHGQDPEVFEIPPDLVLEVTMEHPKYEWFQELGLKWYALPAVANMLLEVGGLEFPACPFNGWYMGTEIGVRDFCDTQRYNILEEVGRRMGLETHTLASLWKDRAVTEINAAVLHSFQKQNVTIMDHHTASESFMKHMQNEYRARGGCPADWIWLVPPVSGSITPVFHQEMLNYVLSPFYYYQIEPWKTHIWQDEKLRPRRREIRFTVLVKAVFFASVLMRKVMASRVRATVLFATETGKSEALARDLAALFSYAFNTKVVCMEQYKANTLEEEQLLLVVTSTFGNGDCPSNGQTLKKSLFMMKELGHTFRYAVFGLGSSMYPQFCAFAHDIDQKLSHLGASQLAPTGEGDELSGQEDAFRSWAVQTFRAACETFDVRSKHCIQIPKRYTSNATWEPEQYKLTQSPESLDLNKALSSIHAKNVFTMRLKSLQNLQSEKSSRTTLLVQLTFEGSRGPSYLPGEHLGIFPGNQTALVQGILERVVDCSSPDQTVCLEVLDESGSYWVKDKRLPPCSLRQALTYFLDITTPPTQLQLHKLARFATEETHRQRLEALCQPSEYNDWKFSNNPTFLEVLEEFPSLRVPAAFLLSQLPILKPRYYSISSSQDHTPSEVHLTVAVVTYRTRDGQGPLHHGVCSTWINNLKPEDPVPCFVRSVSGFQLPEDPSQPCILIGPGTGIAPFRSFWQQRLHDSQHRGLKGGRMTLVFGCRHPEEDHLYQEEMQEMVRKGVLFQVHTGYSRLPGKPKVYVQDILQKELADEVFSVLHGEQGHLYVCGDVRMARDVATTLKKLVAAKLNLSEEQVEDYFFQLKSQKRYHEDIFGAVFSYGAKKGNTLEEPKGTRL
Outline: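 Rats dosed 10 mg/kg orally by gavage 1 h before LPS (10 mg/kg ip). Blood taken 5 h after LPS; plasma filtered through a 10 000 MW cutoff filter, and nitrite/nitrate measured fluorometrically. Percent inhibition calculated relative to rats given LPS alone.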

Structure (SMILES) | IC50 (Nitric oxide synthase 3) [µM] | IC50 (Nitric oxide synthase 1 [1]) [µM] | IC50 (Nitric oxide synthase 1 [2]) [µM] | IC50 [3] [µM] | IC50 [4] [µM] | IC50 (Nitric oxide synthase 1 [5]) [µM] | inhibition [6] [%]
C[C@@H]1CCCC(N)=NC1 | 39 | 3.8 |  |  |  |  | 
CCC1CCCCN=C1N (configuration not stated) | 38 |  | 2.4 |  |  |  | 
NC1=NC(c2ccccc2)CCCC1 (configuration not stated) | 215 |  |  | 31 | 14 | 6.6 | 
CCCCC1CCCCC(N)=N1 (configuration not stated) | 103 | 0.85 |  | 1.6 | 0.5 |  | 60
NC1=NCCCCC1 | 15 |  |  | 54 | 2.1 |  | 
CCCC1CCCCC(N)=N1 (configuration not stated) | 9.5 |  |  |  |  |  | 85
CCC(CC)CC1CCCCC(N)=N1 (configuration not stated) | 660 |  |  | 3.3 | 2.1 | 5.4 | 
C=CCC1CCCCC(N)=N1 (configuration not stated) | 21 |  |  |  |  |  | 80
C=CCC1CCCCN=C1N (configuration not stated) | 380 |  | 16 | 19 | 5.8 |  | 
CC1CCN=C(N)CC1 (configuration not stated) | 39 |  | 11 | 24 | 5.8 |  | 
